Sampled rows, rich in hits. Any-hit rate of the full collection: about 2.1%.
RORa activator – activators of human nuclear receptor RORA; P35398; CHO-K1 Gal4-RORA LBD luciferase reporter, luminescence; percent increase over mock-subtracted basal signal; activation, % at 10 µM; 65,000 tested, 1.5% active;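 active means activation above the mean of all tested compounds plus 3 SD, cut at about 49% in these data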;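 further: 0% = DMSO-treated RORA cells and 100% = added signal equal to DMSO minus mock-transfected cells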
CD11b adhes enh – increases human CD11b/CD18 adhesion to fibrinogen | P05107+P11215 | K562 CD11b/CD18 adhesion to fibrinogen, ATPlite luminescence | activation, % at 10 µM | 93,000 tested, 0.07% active;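 active means 10 µM primary screen giving 50% or more activity, confirmed by 40% or more on retest at that dose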
CD11b adhes inh – CD11b/CD18-fibrinogen binding inhibition; P05107+P11215; K562 CD11b/CD18 adhesion to fibrinogen, ATPlite luminescence; Mn2+ added to activate the integrin; inhibition, % at 10 µM; 93,000 tested, 0.54% active;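 active means primary inhibition of 50% or more at 10 µM, then 40% or more on retest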
MT1-MMP txn act – MT1-MMP promoter transcription activation; HT1080 MT1-MMP promoter luciferase reporter, luminescence, overnight; active compounds read high; 86,000 tested, 0.16% active; activation factor at 10 µM; AID 750;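 active means activation factor of at least 2 for MT1-MMP transcription at 10 µM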
SF-1 act – SF-1 (human) activation; AID 522; 65,000 tested, 1.9% active; Q13285; activation, % at 10 µM; CHO-K1 Gal4-SF-1 LBD luciferase reporter; % increase over DMSO SF-1-specific signal;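 active means activation above the mean activation of all tested compounds plus 3 SD, cut at about 50% in these data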
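Assay system: CHO-K1 cells co-transfected with Gal4 DBD–human SF-1 LBD, 5xGal4 luciferase reporter; doses: 10 µM only; incubation: 20 h compound exposure at 37 °C after 1 h cell settling; signal: luciferase light emission; evaluation: percent activation versus DMSO; repeats: one test per compound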
TNAP act mid DEA – human TNAP activation, intermediate phosphate acceptor; P05186; activation factor at 20 µM; purified TNAP, CDP-star luminescence, 100 mM DEA, 30 min; active compounds read high; scale: 0 levamisole-inhibited, 1 vehicle-only enzyme; AID 813; 64,000 tested, under 10 active;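 active means activation factor of at least 2 at 20 µM, relative to controls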
Target sequence (P05186 whole entry, looked up): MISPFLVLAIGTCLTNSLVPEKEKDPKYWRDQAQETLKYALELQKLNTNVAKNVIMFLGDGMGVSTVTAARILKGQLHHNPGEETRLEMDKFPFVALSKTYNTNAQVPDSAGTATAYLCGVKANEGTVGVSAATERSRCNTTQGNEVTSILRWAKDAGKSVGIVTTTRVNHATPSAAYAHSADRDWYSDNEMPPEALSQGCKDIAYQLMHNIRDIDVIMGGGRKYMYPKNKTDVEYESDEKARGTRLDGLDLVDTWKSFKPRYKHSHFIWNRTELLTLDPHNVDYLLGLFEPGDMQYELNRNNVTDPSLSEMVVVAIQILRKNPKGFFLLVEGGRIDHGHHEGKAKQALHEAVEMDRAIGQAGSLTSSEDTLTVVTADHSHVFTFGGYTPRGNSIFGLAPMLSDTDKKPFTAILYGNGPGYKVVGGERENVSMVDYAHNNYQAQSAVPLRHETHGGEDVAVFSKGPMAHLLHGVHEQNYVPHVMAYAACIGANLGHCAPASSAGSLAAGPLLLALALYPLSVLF
* marks the source's active call; other numbers are inactive results; · = no result shown.

SMILES	RORa activator	CD11b adhes enh	CD11b adhes inh	MT1-MMP txn act	SF-1 act	TNAP act mid DEA
CC(CC(=O)c1cccs1)CC(=O)c1cccs1	73.9*	0.7	0.7	1.9	74.2*	0.9
c1ccc(-c2noc(CN3CCN(c4ccccc4)CC3)n2)cc1	-9.3	-5.2	-14.6	1.1	-1.3	1
Cc1ccc(Cn2cc(/C=C/C(=O)O)c(-c3ccccc3)n2)cc1	·	-3.2	7.4	1.1	·	·
CC(=O)c1ccc(NC(=O)c2noc3c2CCCCC3)cc1	50.4*	1.7	4.5	1.4	31.6	0.9
O=C(NCc1ccco1)C1CCN(S(=O)(=O)Cc2ccccc2)CC1	·	·	·	1.1	·	·
CCCCCCSc1nsc(NC(C)=O)n1	74.9*	0.3	2.9	1.3	21.3	0.9
Cn1c(SCc2c(F)cccc2Cl)nnc1-c1cccs1	102.1*	11.3	-21.6	1.7	58.4*	0.9
Cc1cc(C)nc(N2CCCC(C(=O)NCC(c3ccccc3)c3ccccc3)C2)n1 (centres undefined)	·	·	·	1.2	·	·
CC(=O)c1c(C)[nH]c(C(=O)NCCC2=CCCCC2)c1C	68.6*	-2.9	-8.1	0.8	84.3*	1
CCOC(=O)CC(=O)CSc1nc2ccc(C)cc2cc1C#N	20.0	-5.2	-9.3	1.5	71.7*	0.9
O=C(Nc1ccc2c(c1)OCO2)c1ccc(Br)s1	68.8*	-2.8	-9.3	·	48.6	0.9
FC(F)(F)c1ccc(Oc2ccc3ccccc3c2Br)nc1	·	-3.9	30.8	·	·	·
COc1ccccc1NC(=O)Cn1cnc2sc(C)c(S(=O)(=O)N3CCCCC3)c2c1=O	·	·	·	1.2	·	·
COC(=O)[C@@]1(Cc2ccccc2)[C@H]2c3cc(C(=O)N(C)C)n(CCN4CCNC4=O)c3C[C@H]2CN1C(=O)c1ccccc1	·	·	·	1.7	·	·
Cc1nn(-c2nc3ccccc3[nH]2)c(N)c1-c1ccccc1	54.3*	·	·	1.8	31.2	1.1
Cn1c(C(=O)Nc2ccccc2)cc2sccc21	·	·	·	2.2*	·	·
O=C(Cc1ccc(Cl)cc1)NCCN1CCCC1	9.1	-3.1	7.3	1.2	7.8	0.9
CC(C)Sc1nnc(Nc2ccccc2)s1	44.2	-1.9	-1.5	1.3	105.8*	0.9
COc1ccccc1-c1noc(-c2ccccc2)n1	42.5	·	·	0.9	64.6*	0.9
Cc1cc2c(C)nc(-c3ccccc3)nc2o1	60.3*	7.7	0.9	2*	58.0*	1
O=C1c2oc3ccc(Br)cc3c(=O)c2C(c2cccnc2)N1Cc1ccco1 (centres undefined)	18.0	-2.2	18.9	1.1	-1.8	1
O=C(Nc1ccc(N2CCCC2)c(Cl)c1)c1cccnc1	·	·	·	1.8	·	·
c1coc(CNc2nc3nonc3nc2NCc2ccco2)c1	-4.4	-3.4	61.8*	1	-12.1	0.9
COc1ccc(CC(=O)NCCN2CCCC2)cc1	·	·	·	2.4*	·	·
c1ccc2c(c1)Cc1cc(CN3CCOCC3)ccc1-2	67.7*	2.8	5.0	1.3	28.4	0.9
SMILES	RORa activator	CD11b adhes enh	CD11b adhes inh	MT1-MMP txn act	SF-1 act	TNAP act mid DEA
COC(=O)c1c(NS(=O)(=O)c2ccc3ccccc3c2)sc2c1CCCC2	·	-0.2	51.7*	1.1	·	·
Cc1cccc(N2CN(Cc3ccco3)CNC2=S)c1C	·	-2.1	12.2	·	·	·
CCCCSc1nsc(NC(C)=O)n1	55.6*	1.0	0.0	1.1	48.9	0.9
COc1c(C)cccc1C(=O)Nc1ccc(N2CCOCC2)c(Cl)c1	·	-4.4	15.8	2.2*	·	·
COC(=O)CSc1nnnn1-c1cccc2ccccc12	6.5	5.0	-39.6	1.2	-2.3	0.9
c1ccc(-c2nnc(-c3ccco3)o2)cc1	23.3	3.3	-7.3	1.7	51.0*	1
C[C@@H](C(=O)Nc1ccc2ccccc2c1)[C@H]1C[C@]1(C)[C@H](NC(=O)Oc1ccc(F)cc1)c1ccccc1	·	·	·	1.3	·	·
O=C(Nc1ccccc1)c1cnc2n(c1=O)CCS2	36.6	3.6	-6.0	1.6	30.1	0.8
COc1ccc(N(Cc2ccccc2)C(=O)CSc2nnc(Cn3nnc4ccccc43)o2)cc1	·	-2.1	20.8	1.1	·	·
S=C(c1ccc(-c2ccccc2Cl)o1)N1CCOCC1	54.3*	-4.6	-3.0	1.7	37.4	0.9
O=C(Nc1ncc(Cc2cccc(Cl)c2)s1)c1ccc([N+](=O)[O-])cc1	·	5.9	72.4	·	·	·
O=C(c1cc(-c2ccc(Cl)c(Cl)c2)on1)N1CCCCC1	92.4*	-3.1	-6.3	1.5	43.0	1
COc1nc(-c2ccccc2)ccc1-c1noc(-c2ccco2)n1	29.4	4.0	-22.4	1.1	55.0*	0.9
Cc1ccc(-c2nnc(SCC(=O)N3CCCC3)o2)cc1	22.1	-1.4	-10.7	1.3	13.4	0.9
Cc1ccccc1NC(=O)Cn1c(NCC(C)O)nc2ccccc21 (centres undefined)	·	-1.9	1.3	·	·	·
COc1cc(C(=O)N2CCN(c3ncnc4sc(C)c(C)c34)CC2)cc(OC)c1OC	-22.3	-11.8	60.3*	1.1	-32.8	0.9
Cn1c(SCCOc2ccccc2Cl)nnc1-c1cccs1	·	·	·	1.4	·	·
Clc1ccc(OCc2nc(-c3ccncc3)no2)c(Br)c1	58.9*	-0.9	21.7	1.1	43.9	0.9
COC(=O)c1[nH]c2ccc(Br)cc2c1NC(=O)CN1CCCc2ccccc21	·	·	·	1.3	·	·
CCN(CC)c1ccc(C2C(C(C)=O)C(=O)CC(C)(O)C2C(C)=O)cc1 (centres undefined)	·	·	·	1.2	·	·
COC(=O)[C@@H]1C[C@@H]2CC[C@@H](O)C[C@@H]2N1Cc1ccc(C)s1	·	·	·	1.1	·	·
O=C(c1ccc(-c2nnc(Nc3ccccc3)c3ccccc23)cc1)N1C[C@H]2C[C@H](C1)c1cccc(=O)n1C2	·	1.7	18.7	1.1	·	·
CC(C)(C)NC(=O)NC(=O)COc1ccccc1C#N	47.2	-2.6	-12.6	1	60.1*	1
COc1cccc(-c2nc(-c3ccccc3)no2)c1	13.9	-0.5	30.7	0.8	-9.3	0.9
CCOc1ccc(-c2nc(-c3ccccc3)no2)cc1OCC	49.4*	-1.7	-13.4	1.5	84.1*	0.9
SMILES	RORa activator	CD11b adhes enh	CD11b adhes inh	MT1-MMP txn act	SF-1 act	TNAP act mid DEA
Cc1ccc(-c2nnc(SCC(=O)N3CCCC3)o2)cc1C	57.8*	-6.9	-7.0	1.4	36.9	1
CCCOC(=O)c1ccc(NC(=O)C2CCCO2)cc1 (centres undefined)	9.4	3.9	-10.2	1.3	67.9*	0.9
CCOCC(=O)Nc1nnc(C2CCCCC2)s1	50.5*	·	·	1.4	19.8	1
O=C(NCc1cccnc1)C1CC(=O)N(CCc2ccccc2)C1 (centres undefined)	·	0.1	-13.0	·	·	·
Cc1ccc(Cl)cc1NC1=NC(=S)N(C(C)C)C12CCCCC2	·	·	·	1	·	·
CCC(=O)Nc1ccc2nc(C3CC3)n(Cc3ccccc3)c(=O)c2c1	23.6	-2.8	-8.8	1.5	62.7*	0.9
CC1CCCCN1C(=O)c1cc(-c2ccc(Cl)c(Cl)c2)on1 (centres undefined)	62.5*	0.2	-7.7	1.6	46.5	0.9
